Test results from ChEMBL document CHEMBL1255566, “Rigid analogues of the α2-adrenergic blocker atipamezole: small changes, big consequences” (J Med Chem, 2010).

Columns and labels:
[1] = test system: Mus musculus; assay: Ratio of ED50 for santihypothermic activity in po dosed NMRI mouse to ED50 for antihypothermic activity in ip dosed NMRI mouse; assay type: functional
In short: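 Guanabenz-induced hypothermia in mice, five animals per dose. ED50 (the dose inhibiting hypothermia in 50% of guanabenz-treated animals) was obtained after oral gavage and after intraperitoneal injection, and the ratio po/ip was then calculated.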

[2] = biological target: T1, Alpha-1B adrenergic receptor (Homo sapiens, UniProt P35368); assay: Displacement of [3H]-prazosin from human adrenergic alpha-1b receptor expressed in CHO cells after 120 mins by liquid scintillation counting; assay type: cell-based
T1 sequence (P35368 whole entry): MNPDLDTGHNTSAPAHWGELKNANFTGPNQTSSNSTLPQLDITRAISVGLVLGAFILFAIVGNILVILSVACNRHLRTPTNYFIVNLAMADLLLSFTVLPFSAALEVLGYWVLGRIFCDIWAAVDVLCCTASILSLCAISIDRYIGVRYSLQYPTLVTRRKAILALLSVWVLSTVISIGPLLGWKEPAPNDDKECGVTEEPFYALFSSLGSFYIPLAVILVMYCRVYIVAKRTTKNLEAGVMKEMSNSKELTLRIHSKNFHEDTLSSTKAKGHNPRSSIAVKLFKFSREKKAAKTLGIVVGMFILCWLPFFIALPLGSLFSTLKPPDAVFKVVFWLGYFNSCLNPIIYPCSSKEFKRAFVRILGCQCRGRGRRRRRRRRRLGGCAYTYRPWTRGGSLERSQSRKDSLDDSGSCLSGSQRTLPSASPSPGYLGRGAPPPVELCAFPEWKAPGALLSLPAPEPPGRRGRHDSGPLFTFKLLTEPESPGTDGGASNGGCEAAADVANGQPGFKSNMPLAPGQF
In short: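 Competition binding at human α1b receptors stably expressed in CHO cells. Affinity values are means ± SEM of at least two experiments, each in duplicate.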

[3] = test system: Mus musculus; assay: Antihypothermic activity in po dosed NMRI mouse assessed as inhibition of guanabenz-induced hypothermia administered 35 mins before guanabenz challenge measured after 25 mins; assay type: functional
In short: (§1)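 Mice got the compound by intraperitoneal injection or oral gavage before guanabenz challenge, and reversal of guanabenz-induced hypothermia was scored. Five animals were tested per dose. ED50 is the dose giving an inhibitory effect in 50% of guanabenz-treated animals, with 95% confidence limits.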

[4] = biological target: T2, Alpha-2A adrenergic receptor (Homo sapiens, UniProt P08913); assay: Displacement of [3H]-RX821002 from human adrenergic alpha2A receptor expressed in rat C6 cells after 120 mins by liquid scintillation counting; assay type: cell-based
T2 sequence (P08913 whole entry): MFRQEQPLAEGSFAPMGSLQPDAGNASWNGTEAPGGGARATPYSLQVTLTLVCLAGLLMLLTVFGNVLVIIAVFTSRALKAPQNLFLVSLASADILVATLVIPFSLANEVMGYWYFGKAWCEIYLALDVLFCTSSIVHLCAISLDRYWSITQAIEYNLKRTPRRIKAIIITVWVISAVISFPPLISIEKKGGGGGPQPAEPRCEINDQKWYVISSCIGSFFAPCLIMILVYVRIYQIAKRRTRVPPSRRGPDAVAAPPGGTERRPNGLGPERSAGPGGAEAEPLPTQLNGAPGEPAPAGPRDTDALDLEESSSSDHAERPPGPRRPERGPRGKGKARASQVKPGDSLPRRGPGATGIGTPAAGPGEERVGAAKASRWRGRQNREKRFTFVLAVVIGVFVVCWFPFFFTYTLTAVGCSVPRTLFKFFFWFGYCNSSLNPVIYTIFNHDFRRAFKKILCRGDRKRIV
In short: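 Competition binding at human α2A receptors expressed in C6 glial cells. Affinity values are means ± SEM of at least two experiments, each in duplicate.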

[5] = biological target: T3, Alpha-2C adrenergic receptor (Homo sapiens, UniProt P18825); assay: Displacement of [3H]-RX821002 from human adrenergic Alpha-2C receptor expressed in rat C6 cells after 120 mins by liquid scintillation counting; assay type: cell-based
T3 sequence (P18825 whole entry): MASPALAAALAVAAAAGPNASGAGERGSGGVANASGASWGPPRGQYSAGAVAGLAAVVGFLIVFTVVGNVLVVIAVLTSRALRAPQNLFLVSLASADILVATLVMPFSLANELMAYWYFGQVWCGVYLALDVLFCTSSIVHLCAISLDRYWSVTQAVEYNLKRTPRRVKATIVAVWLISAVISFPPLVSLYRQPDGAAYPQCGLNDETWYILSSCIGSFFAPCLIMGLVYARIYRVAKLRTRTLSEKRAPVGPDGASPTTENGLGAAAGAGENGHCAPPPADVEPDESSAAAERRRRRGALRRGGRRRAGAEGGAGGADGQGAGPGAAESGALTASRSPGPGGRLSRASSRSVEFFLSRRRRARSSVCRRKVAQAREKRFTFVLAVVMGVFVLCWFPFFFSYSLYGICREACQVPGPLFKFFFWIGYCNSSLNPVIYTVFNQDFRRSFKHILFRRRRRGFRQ

[6] = biological target: T4, Alpha-2A adrenergic receptor (Homo sapiens) (UniProt P08913); assay: Antagonist activity at human adrenergic alpha2A receptor expressed in CHO cells assessed as inhibition of adrenaline-induced [35S]GTPgammaS binding after 30 mins by scintillation counting; assay type: functional, cell-based
T4 sequence (whole entry): T2 sequence (P08913 whole entry)
In short: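 Inhibition of adrenaline-stimulated [35S]GTPγS binding in CHO cells expressing human α2A receptors. Compounds were also run alone to check for any stimulation of [35S]GTPγS binding. Antagonist potency is reported as pKB, taken as the potency that inhibits 50% of adrenaline-induced binding.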

[7] = test system: Mus musculus; assay: Antihypothermic activity in ip dosed NMRI mouse assessed as inhibition of guanabenz-induced hypothermia administered 5 mins before guanabenz challenge measured after 25 mins; assay type: functional; in short: as §1
[8] = biological target: T5, Alpha-2B adrenergic receptor (Homo sapiens, UniProt P18089); assay: Displacement of [3H]-RX821002 from human adrenergic alpha2B receptor expressed in rat C6 cells after 120 mins by liquid scintillation counting; assay type: cell-based
T5 sequence (P18089 whole entry): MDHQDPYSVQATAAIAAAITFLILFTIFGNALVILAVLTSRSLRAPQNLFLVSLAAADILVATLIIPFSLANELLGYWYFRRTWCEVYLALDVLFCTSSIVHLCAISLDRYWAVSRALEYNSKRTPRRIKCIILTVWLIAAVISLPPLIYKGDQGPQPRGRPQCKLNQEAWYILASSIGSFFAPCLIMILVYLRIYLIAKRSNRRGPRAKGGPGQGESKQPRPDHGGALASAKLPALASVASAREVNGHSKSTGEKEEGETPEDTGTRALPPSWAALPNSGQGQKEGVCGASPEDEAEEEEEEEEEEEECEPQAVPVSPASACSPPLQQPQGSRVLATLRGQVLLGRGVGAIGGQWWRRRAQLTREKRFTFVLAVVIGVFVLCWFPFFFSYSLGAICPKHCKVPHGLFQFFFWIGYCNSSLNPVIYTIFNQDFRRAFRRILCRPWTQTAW

[9] = test system: Mus musculus; assay: Increase of normetanephrine level in NMRI mouse cortex at 10 mg/kg, ip after 1 hr microwave irradiation; assay type: functional; conditions: route intraperitoneal
In short: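 Single intraperitoneal dose; mice were killed by head-focused microwave irradiation 1 h later. Frontal cortex normetanephrine, an extracellular noradrenaline metabolite, was measured and expressed as increase relative to control animals, giving dose-response data across 0.16 to 10 mg/kg.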

[10] = Mus musculus, NMRI, po, read-out: ED50
[11] = Mus musculus, NMRI, ip, read-out: ED50

| Compound | Ratio ED50 [1] | Ki [2] [nM] | ED50 [3, 10] [mg/kg] | Ki [4] [nM] | Ki [5] [nM] | pKb [6] | ED50 [7, 11] [mg/kg] | Ki [8] [nM] | Activity [9] [%] | ED50 [3] [mg/kg] | ED50 [7] [mg/kg] |
| --- | --- | --- | --- | --- | --- | --- | --- | --- | --- | --- | --- |
| C[C@H]1[C@@H]2c3ccccc3C[C@]12c1c[nH]cn1 | 3.2 | 33.1 | 0.19 | 0.174 | 0.295 | 9.67 | 0.06 | 0.204 | – | – | – |
| CC1(C)C2c3ccccc3C[C@@]21c1c[nH]cn1 (single isomer, unassigned) | 6.7 | 178 | 0.47 | 1.07 | 1.17 | 8.97 | 0.07 | 1.15 | – | – | – |
| CCC1(c2c[nH]cn2)Cc2ccc(F)cc2C1 (configuration not stated) [FIPAMEZOLE] | 4 | 2090 | 1.87 | 7.24 | 13.8 | 7.84 | 0.47 | 6.76 | 247 | – | – |
| C[C@]12CC1(c1c[nH]cn1)Cc1ccccc12 (single isomer, unassigned) | 11 | 39.8 | 0.66 | 0.447 | 2.82 | 8.66 | 0.06 | 0.912 | – | – | – |
| CO[C@H]1c2ccccc2[C@H]2C[C@]21c1c[nH]cn1 (relative stereo) | 3.1 | 102 | – | 1.74 | 5.75 | – | – | 7.76 | – | 0.28 | 0.09 |
| CCO[C@H]1c2ccccc2[C@H]2C[C@]21c1c[nH]cn1 (relative stereo) | 0.2 | 39.8 | 0.03 | 3.31 | 10.2 | 8.36 | 0.16 | 9.77 | – | – | – |
| CO[C@H]1c2ccccc2[C@H]2C[C@]21c1c[nH]cn1 (stereo in doubt; (+)-3) | 2.3 | 63.1 | – | 0.562 | 1.95 | – | – | 2.82 | – | 0.07 | 0.03 |
| CC[C@H]1c2ccccc2[C@H]2C[C@]21c1c[nH]cn1 (relative stereo) | 1.3 | 40.7 | 0.04 | 0.513 | 1.26 | 8.91 | 0.03 | 1.62 | – | – | – |
| C[C@H]1c2ccccc2[C@H]2C[C@]21c1c[nH]cn1 (relative stereo) | 1.5 | – | 0.009 | – | – | 9.54 | 0.006 | – | – | – | – |
| CCCO[C@H]1c2ccccc2[C@H]2C[C@]21c1c[nH]cn1 (relative stereo) | 0.4 | – | 0.12 | – | – | 8.16 | 0.29 | – | – | – | – |
| c1ccc2c(c1)[C@H]1C[C@@]1(c1c[nH]cn1)C21CC1 (stereo in doubt; (-)-10) | 10.4 | 97.7 | – | 3.89 | 20.4 | – | – | 6.76 | – | 1.87 | 0.18 |
| CCC1(c2c[nH]cn2)Cc2ccccc2C1 [ATIPAMEZOLE] | 10.3 | – | 1.95 | – | – | 8.05 | 0.19 | – | 258 | – | – |
| CCC[C@H]1[C@@H]2c3ccccc3C[C@]12c1c[nH]cn1 | 3.3 | 3.55 | 0.33 | 0.407 | 0.437 | 9.24 | 0.1 | 0.347 | – | – | – |
| c1ccc2c(c1)C[C@]1(c3c[nH]cn3)C[C@H]21 (stereo in doubt; (-)-1) | 5 | 1.05 | – | 0.0282 | 0.129 | – | – | 0.11 | – | 0.04 | 0.008 |
| CNCCCN1c2ccccc2CCc2ccccc21 [DESIPRAMINE] | – | – | – | – | – | – | – | – | 223 | – | – |
| CCC[C@H]1c2ccccc2[C@H]2C[C@]21c1c[nH]cn1 (relative stereo) | 1.2 | 8.91 | 0.12 | 0.851 | 1.48 | 8.7 | 0.1 | 2.29 | – | – | – |
